# Screening data from PubChem BioAssay.
# Shown are actives, neighbours in structure and some others; about 2.5% of the full set was active somewhere.
# SR-BI DiI inh = mouse SR-BI HDL lipid transfer inhibition | ldlA[mSR-BI] CHO cells, DiI-HDL uptake fluorescence, 3 h | Q61009 | inhibition, % at 12.5 µM | 320,000 compounds, 0.96% hits;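 active = mean replicate inhibition of at least 70% and a set share of replicates each scoring 70 or more; inconclusive = meets just one of the two criteria; inactive = fails both criteria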
# DYRK1A inh = inhibitors of rat Dyrk1A kinase | ADP-Glo luminescence, NFATc1 peptide | inhibition, % at 12.5 µM | 310,000 compounds, 0.43% hits
# NSD2 inh = inhibitors of human histone methyltransferase NSD2; O96028; NSD2 peptide methylation, AlphaScreen, 120 min; inhibition, % at 12.5 µM; 310,000 compounds, 0.54% hits
# Target sequence (O96028 whole entry, looked up): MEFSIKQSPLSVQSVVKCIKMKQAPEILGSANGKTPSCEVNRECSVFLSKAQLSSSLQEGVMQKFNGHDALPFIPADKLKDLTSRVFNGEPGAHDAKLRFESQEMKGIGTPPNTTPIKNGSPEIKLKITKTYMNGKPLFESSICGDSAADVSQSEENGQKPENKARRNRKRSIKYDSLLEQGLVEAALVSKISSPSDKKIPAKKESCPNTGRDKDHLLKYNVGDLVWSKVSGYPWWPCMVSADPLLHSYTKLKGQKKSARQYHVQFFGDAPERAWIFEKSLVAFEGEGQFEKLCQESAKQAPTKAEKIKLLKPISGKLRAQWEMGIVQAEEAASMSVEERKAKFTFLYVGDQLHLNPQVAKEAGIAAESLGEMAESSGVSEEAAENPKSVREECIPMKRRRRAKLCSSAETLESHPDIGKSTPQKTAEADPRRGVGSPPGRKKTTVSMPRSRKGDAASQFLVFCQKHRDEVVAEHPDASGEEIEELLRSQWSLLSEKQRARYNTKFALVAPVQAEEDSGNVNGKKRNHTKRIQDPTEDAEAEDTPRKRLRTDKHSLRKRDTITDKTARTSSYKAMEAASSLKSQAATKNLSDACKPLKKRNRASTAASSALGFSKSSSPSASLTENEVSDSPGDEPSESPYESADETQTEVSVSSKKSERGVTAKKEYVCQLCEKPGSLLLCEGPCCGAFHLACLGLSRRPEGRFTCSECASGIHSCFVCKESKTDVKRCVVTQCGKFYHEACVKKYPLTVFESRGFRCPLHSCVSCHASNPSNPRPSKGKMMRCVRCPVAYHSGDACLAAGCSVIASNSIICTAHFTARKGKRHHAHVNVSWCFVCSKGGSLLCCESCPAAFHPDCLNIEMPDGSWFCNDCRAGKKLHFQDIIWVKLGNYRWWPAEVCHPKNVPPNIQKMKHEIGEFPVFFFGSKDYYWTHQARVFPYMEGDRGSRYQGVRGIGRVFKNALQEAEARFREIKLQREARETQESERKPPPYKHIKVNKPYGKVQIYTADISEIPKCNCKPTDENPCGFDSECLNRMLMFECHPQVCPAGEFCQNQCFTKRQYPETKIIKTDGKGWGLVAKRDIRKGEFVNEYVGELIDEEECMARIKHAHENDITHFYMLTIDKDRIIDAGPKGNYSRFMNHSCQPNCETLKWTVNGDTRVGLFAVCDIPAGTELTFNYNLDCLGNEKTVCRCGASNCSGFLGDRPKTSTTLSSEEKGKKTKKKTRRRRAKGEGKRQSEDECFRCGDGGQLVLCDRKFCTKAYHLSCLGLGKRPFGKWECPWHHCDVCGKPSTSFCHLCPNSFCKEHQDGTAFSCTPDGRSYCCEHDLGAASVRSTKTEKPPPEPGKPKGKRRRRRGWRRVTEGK
# CDK5 inh = CDK5/p35 (human) kinase inhibition; Recombinant CDK5/p35, ADP-Glo luminescence, 60 min; 330,000 compounds, 0.01% hits; inhibition, % at 10 µM; Q00535+Q15078;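 active = highest replicate inhibition of at least 50% and at least 75% of replicates reaching 50%; inconclusive = only one of the two criteria met; inactive = both criteria failed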
# SR-BI DiI-HDL act = activators of SR-BI mediated HDL lipid uptake; activation, % at 12.5 µM; CHO ldlA[mSR-BI] cells, DiI-HDL uptake fluorescence, 3 h; 100 = double the neutral-control signal; 320,000 compounds, 0.096% hits;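 active = mean replicate activation of at least 60% and every replicate at or above 60%; inconclusive = mean or all-replicate condition met, but not both; inactive = mean below 60% and not all replicates reaching 60%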
#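 System: LDL receptor-deficient CHO ldlA cells overexpressing murine SR-BI | Timing: 3 h uptake period with compound, 37 °C | Medium: HEPES-buffered (25 mM, pH 7.4) F12 plus 0.5% BSA | Dosing: Single-point compound dose | Signal: Bottom-read fluorescence, 550/595 nm | Read-out: Retained DiI signal reflecting DiI-HDL uptake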
# dFosB act = mouse delta FosB homodimer activation; activation, % at 25 µM; purified delta FosB, TAMRA-CDK5 oligo fluorescence polarization; percent of positive-control signal above neutral wells; AID 493131; 340,000 compounds, 0.99% hits; P13346;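 active = mean activation above about 17%, with every replicate also reaching it, limit read from the data, passing the limit was not always enough; inconclusive = only one of the two conditions met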
# Hits are given with their value; 0 = inactive; ? = inconclusive; - = no result shown. Rule as the data show it, unless noted: active = inhibition above about 50%; inactive = the rest.
SMILES,SR-BI DiI inh,DYRK1A inh,NSD2 inh,CDK5 inh,SR-BI DiI-HDL act,dFosB act
COc1ccc(-c2nc(Cn3c(SCc4cccc(F)c4)nc4ccncc43)c(C)o2)cc1OC,0,0,-,0,0,?
COc1ccc(NC(=O)CCn2c(=O)c3cccn3c3ccccc32)cc1,0,-,0,-,0,0
Cc1cc(C)c(NC(=O)CSc2nc3ccc(N4C(=O)c5ccccc5C4=O)cc3s2)c(C)c1,74,0,-,0,0,0
O=C(CSc1nc(=O)n(CCCN2CCOCC2)c2c1CCC2)Nc1cccc(F)c1,0,0,0,0,0,0
COc1ccccc1NC(=O)NNC(=O)c1ccc2ccccc2c1,0,0,0,0,0,0
COc1ccc(C2C(C(=O)N3CCN(c4ccccc4C)CC3)CC(=O)N2c2ccc(OC)cc2)cc1 (centres undefined),-,-,0,-,-,-
CN(C)CCCCOc1ccc(Br)cc1Cl,0,0,-,0,0,0
COC(=O)[C@]12C[C@H](CC(=O)NCc3ccc(C)o3)C(=O)N(CCC3=CCCCC3)C1=C[C@H](COCc1ccccc1)O[C@@H]2C,-,-,0,-,-,-
Cc1cc(NCc2ccccc2)cc(=O)n1Cc1ccccc1,-,-,0,-,-,-
O=[N+]([O-])c1cc([N+](=O)[O-])c2c(=Nc3ccccc3)n(-c3ccccc3)n(O)c2c1,75,0,0,0,0,0
COc1ccccc1P(=O)(Cc1ccccc1[N+](=O)[O-])c1ccccc1 (centres undefined),0,0,0,0,0,0
O=[N+]([O-])c1ccc(NN=Cc2cc(Br)ccc2O)nc1,135,0,0,0,0,0
Nc1ccc(Oc2ccc3nc(-c4ccccc4)c(-c4ccc([N+](=O)[O-])cc4)nc3c2)cc1,76,0,0,0,0,0
Fc1ccc(-c2cc3nc(-c4ccccc4)cc(N4CCOCC4)n3n2)cc1,73,0,0,0,0,0
COc1ccc(/C=N/NC(=O)c2ccc(COc3ccccc3Cl)o2)c(OC)c1C,76,0,0,0,0,0
Cc1c(N)cccc1-n1cnnn1,0,0,0,0,0,0
CC1(C(=O)OCC(=O)NC(=O)NCc2ccccc2)CC1(Cl)Cl (centres undefined),0,0,0,0,62,0
CC/C(=C(\c1ccc(O)cc1)c1ccc(OCCN(C)C)cc1)c1ccccc1,0,0,-,0,0,0
COC(=O)c1[nH]c2ccc(C)cc2c1NC(=O)CN1CCc2cc(OC)c(OC)cc2C1,0,0,0,0,0,0
Cc1nn(-c2ccccc2)c(C)c1/C=N/NC(=O)c1cc(-c2ccc(Br)s2)[nH]n1,71,0,0,0,0,0
O=C(N/N=C/c1ccc2nccnc2c1)c1ccc(Br)cc1,-,-,0,-,-,-
NC(=S)NN=C1c2cc(OCCN3CCOCC3)ccc2-c2ccc(OCCN3CCOCC3)cc21,0,0,0,0,0,39
CC1(C)NC(=O)N(CC(=O)OCC(=O)c2ccc(F)cc2)C1=O,0,-,0,0,152.2,0
CCCC(=O)Nc1ccc(C(=O)Nc2cc(C(F)(F)F)ccc2Cl)cc1,74,0,0,0,0,0
N#Cc1ccccc1NC(=O)C1SC(=Nc2ccccc2)C(C(=O)Nc2ccc(Cl)cc2)=C1N (centres undefined),108,-,-,0,0,0
SMILES,SR-BI DiI inh,DYRK1A inh,NSD2 inh,CDK5 inh,SR-BI DiI-HDL act,dFosB act
O=C(Cn1cnc2sc3c(c2c1=O)CCCC3)NCC(=O)Nc1c(F)cc(F)cc1Br,0,0,0,0,0,69
COc1cccc(NC(=O)[C@H](CC(C)C)NC(=O)N2CCn3c2nc2ccccc23)c1,0,0,0,0,0,0
COc1ccccc1C(=O)NCCC(=O)NNC(=O)C1COc2ccccc2O1 (centres undefined),0,0,0,0,0,0
COC(=O)c1cc(C(=O)NNC(=O)c2ccc3c(c2)OCO3)cc([N+](=O)[O-])c1,0,-,0,0,-,0
CC1CC(C)(C)CC2(C1)NC(=O)N(CC(=O)Nc1ccc(N3CCCCC3)cc1)C2=O (centres undefined),73,0,0,0,-,0
O=[N+]([O-])c1ccc(-c2c(-c3ccccc3)ncc3cc(F)ccc23)cc1,86,0,-,0,0,0
Cc1ccc(CNC(=O)C2CCC(CNc3nc(=S)[nH]c4ccccc34)CC2)cc1 (centres undefined),0,0,0,0,0,?
COc1ccc(S(=O)(=O)N2CCOC2CNC(=O)C(=O)NCc2cccnc2)cc1C (centres undefined),0,0,-,0,0,0
O=C(NCCc1ccccc1)c1ccc2c(c1)N(Cc1ccccc1)C(=O)CS2=O (centres undefined),0,0,-,0,0,0
CCOC(=O)C1=C(CN2CCC(C)CC2)NC(=O)NC1c1ccc(Cl)cc1 (centres undefined),78,0,0,0,0,0
Cc1ccccc1NC(=O)CSc1nnc(NC(=O)C2CC2)s1,-,0,0,0,-,0
N#CC(c1cccc(Cl)c1)c1ccc2c(C(F)(F)F)cc(C(F)(F)F)nc2n1 (centres undefined),117,-,0,0,0,0
N#C/C(=C\c1ccc(O)cc1)C(=O)NCc1cccc(Cl)c1,-,51.0,0,0,-,0
CCCCC/C=N/NC(=O)c1[nH]c2ccc([N+](=O)[O-])cc2c1C,98,0,0,0,0,0
CCc1ccc2nc(NC(=O)Cn3cnc4ccccc4c3=O)sc2c1,0,0,0,0,0,154
COc1cc(C(=O)Nc2ccc(N3CCN(C(=O)c4ccc(C)cc4)CC3)cc2)cc(OC)c1OC,76,0,0,0,-,0
CSc1cccc(NC(=O)/C=C/c2cccc(Cl)c2)c1,75,0,0,0,0,0
COC(=O)c1ccc(NC(=O)c2ccc(NC(=O)c3ccco3)cc2)cc1,0,0,0,0,0,122.1
CCOC(=O)c1cc(-c2cc(OC)c(OC)c(OC)c2)nc2c1c(=O)[nH]c(=O)n2Cc1ccccc1,0,0,0,0,0,0
CC(C)[C@H](NC(=O)c1ccc(Cl)cc1Cl)C(=O)NNc1cccc(C(=O)O)c1,0,0,0,0,0,0
CCc1nccn1CC(=O)c1ccc(O)c(O)c1,-,-,0,-,-,-
CS(=O)(=O)Nc1cccc(C2=NN(C(=O)CCCC(=O)O)C(c3cccs3)C2)c1 (centres undefined),0,0,0,0,0,0
Cc1cc(Oc2ccc(=O)n(C)n2)nc(Oc2ccc(=O)n(C)n2)n1,0,0,0,0,82,0
CCOc1ccc(NC(=O)Cn2nnc(C(=O)NCCc3ccc(OC)c(OC)c3)c2N)cc1,74.4,0,0,0,0,32.3
COC(=O)C1CCN(C(=O)C2CC(=O)N(c3ccc(OC)cc3)C2c2ccc(OC)cc2)CC1 (centres undefined),-,-,0,-,-,-
C=CCCC(=O)Nc1nc(C)c(-c2csc(Nc3ccccc3OC)n2)s1,70.7,0,-,0,0,0
CC(=O)NC12CC3CC(C1)CC(C(=O)N1CCN(S(=O)(=O)c4cccc([N+](=O)[O-])c4)CC1)(C3)C2,0,0,0,0,0,0
COc1ccc(/C=N\NC(=O)c2ccccc2F)cc1COc1ccc(F)cc1,0,0,0,0,0,0
